Columns and labels:
cardiac tissue = experiment: Cardiac immunohistochemistry with OpiCa1 polyclonal antibody; format: in vivo; settings: mice, 12 h, self-prepared OpiCa1 polyclonal antibody, n = 6; in words
[1] = Plasma OpiCa1 concentration in vivo by ELISA; settings: mice, injection of free OpiCa1 5 mg/kg
H9C2 cells = experiment: Flow cytometry, Annexin V-FITC / propidium iodide apoptosis; format: cell-based, rat; settings: 100 μM OpiCa1, 12 h, Annexin V-FITC/PI flow cytometry
ICR mice [2] = experiment: Blood biochemical examinations; format: in vivo; settings: i.v. 5 mg/kg OpiCa1 equivalent, 12 h, n = 6
How it was run: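 Blood was drawn from the inner canthus into anticoagulant tubes 12 h after dosing and assayed for ALT, AST, CK, CK-MB, LDH, creatinine and uric acid. Data are mean ± SD; two-group comparisons used two-tailed Mann-Whitney tests.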

ICR mice [3] = experiment: H&E staining pathological examination of heart; format: in vivo; settings: 12 h after intravenous injection, n = 6
How it was run: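 Twelve hours after intravenous dosing (test compound at 5 mg/kg peptide equivalent, free peptide, empty carrier or control; n = 6), heart tissue was fixed in 4 % paraformaldehyde. It then underwent routine hematoxylin-eosin staining for histopathological examination.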

RyRs = settings: read-out: affinity between OpiCa1 and RyRs; cited from earlier work
[4] = test system: SR Ca^2+ overload related tachyarrhythmias in CPVT; settings: cited from earlier work

Substance | distribution in cardiac tissue by immunohistochemistry (cardiac tissue) | time to complete disappearance from plasma [1] [h] | proportion of apoptotic cells (H9C2 cells) | cardiac function (CK, CK-MB, and LDH) (ICR mice [2]) | liver function (ALT and AST) (ICR mice [2]) | renal function (Crea and UA) (ICR mice [2]) | pathological examination of heart (H&E) (ICR mice [3]) | Kd (RyRs) [nM] | antagonism of SR Ca^2+ overload related tachyarrhythmias [4]
Opicalcin1 [OpiCa1] | significantly distributed in cardiac tissue | ≤ 48 | about 1.5% | no significant differences | no significant differences | no significant differences | clear myocardial fibers and stripes | ~0.3 | –
Imperacalcin | – | – | – | – | – | – | – | – | can antagonize SR Ca^2+ overload related tachyarrhythmias such as PVCs and non-sustained BVTs in CPVT

— article PMC10682124 (Materials Today Bio, 2023)
